The values that follow come from the EternaBench riboswitch data.

The subject of this data set is MS2 coat protein. Kind of data set: apparent Kd, MS2 coat protein; higher = weaker binding; RNA-MaP array; tryptophan 2.4 mM where present. An outline of the steps:
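Stalled E. coli RNA polymerase produced the designs on Illumina sequencing-chip clusters. SNAP-549-labelled MS2 coat protein was added from 0.7 or 1.5 nM, doubling to 3 µM, without and then with constant ligand, in 100 mM Tris-HCl pH 7.5, 80 mM KCl, 4 mM MgCl2, BSA, DTT, yeast tRNA and Tween-20. The apparent Kd is the median of filtered per-cluster fits of green signal normalised to red-channel RNA signal and control-cluster median Fmax.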

Setting [1] is: designed as: OFF switch for tryptophan, no ligand.
Where [2] appears, read: ligand present: tryptophan, designed as: OFF switch for tryptophan.
[3] abbreviates: designed as: ON switch for tryptophan, no ligand.
Where [4] appears, read: ligand present: tryptophan, designed as: ON switch for tryptophan.

One may read the apparent Kd as the concentration giving half-maximal binding under the conditions of the assay.

As for “AUAAAUAAUAAAUAAAAUAAAAUGGGUGAACGAGGACCGGUACGGCCGCCACUCGGACAUGAGGAUCACCCAUGUCCAUGUGAAA”, the “apparent Kd” value by setting is: under setting [1], 19.5 nM; under setting [2], 46.1 nM.
As to “UGCAUUAUACAUGGAUCACCCAUGUAGACACGAGGACCGGUACGGCCGCCACUCGGAAGAGGGAACAUGAGGAUCACCCAUGUGA”, the “apparent Kd” value was 52.5 nM under setting [3] and 51.5 nM under setting [4].
With “AAUAAUAUCCUCAUGUGAGUCGUACCGUAACGAGGACCGGUACGGCCGCCACUCGAACAUGAGGAUCACCCAUGUAGGUACGACA”, the “apparent Kd” value was found to be 207 nM under setting [3] and 99.7 nM under setting [4].
For “AUUAAUAAUAUGUAGACGGCGGAGACGAGACGAGGACCGGUACGGCCGCCACUCGUGUUAGUUAACAUGAGGAUCACCCAUGUUA”, the “apparent Kd” value by setting is: under setting [3], 12.5 nM; under setting [4], 12.8 nM.
The like results for “GCAUCCUAGUCGGCCGCCACUGCAUCACCAGUGGCAGGUGAUCAACAUGAGGAUCACCCAUGUAGCAGGACCGGGACUAGGAUGC” were, in that order, 135 nM and 43.7 nM.
For “AGACUUCGCAUAGGAAAACUAUGUGAAGUCCGAGGACCGGUACGGCCGCCACUCGUCCUCACAUGAGGAUCACCCAUGUAAAUAA”, the “apparent Kd” value is, setting by setting: under setting [1], 22.2 nM; under setting [2], 29.1 nM.
The like results for “ACGACGGCUGCGGCCGCCACUGUACAUGAGGAUCACCCAUGUGUAGUAAUUGGGACCCUGUGUUACAGGACCGGGUAGUUGAUUA” were, in that order, 34.6 nM and 69.9 nM.
For “AGAUUCGACACGGCCGCCACUUUCAGUGGCUGGUCACAUGGUGCACAUGAGGAUCACCCAUGUGGAAGGACCGGGUGUUGAGUCU” the same measures were 28 nM and 91.9 nM.
Turning to “AAUAUAAUAGACUCGUUUUAGUAUUUGGAACGAGGACCGGUACGGCCGCCACUCGUGAUUUACAUGAGGAUCACCCAUGUUAGCA”, the “apparent Kd” value stood at 14.7 nM under setting [3] and 13.1 nM under setting [4].
Turning to “GCUGGACUUUCGGCCGCCACUGAGAGAGUCGUGUGAACAUGAGGAUCACCCAUGUAAUAUAUAUACAGGACCGGGAGGGUUGUGC”, the “apparent Kd” value runs as follows: under setting [1], 11.8 nM; under setting [2], 11.9 nM.
In the case of “AUACAUGAGGAUCACCCAUGUGAUGGCCGGCGAGGACCGGUACGGCCGCCACUCGUGAUCCGUCCUGAAAGCAAAGCUCUCAACA”, the “apparent Kd” value is, setting by setting: under setting [3], 47.2 nM; under setting [4], 91.2 nM.
Take “GCUACAUGAGGAUCACCCAUGUAUGCGAGCCGAGGACCGGUACGGCCGCCACUCGCUUAACAUGAGGAUCACCCAUGUUUCUCGG”: the “apparent Kd” value came out at 169 nM under setting [3] and 125 nM under setting [4].
“UGUCAGCGAAAGUUGACAUGUCUUACCGGUCGAGGACCGGUACGGCCGCCACUCGAUCACUCGCACAUGAGGAUCACCCAUGUCG”: the “apparent Kd” value is, setting by setting: under setting [3], 12.4 nM; under setting [4], 11.7 nM.
Turning to “GGUUACUCUACGGCCGCCACUGUCAUGUAAAGAUACCUGUACAUGACAUGAGGAUCACCCAUGUGCAGGACCGGGUAGUGUAACC”, the “apparent Kd” value under setting [3] came out at 152 nM and the “apparent Kd” value under setting [4] amounted to 130 nM.
With “AACUUCGCAUAGGAAAACUAUGUGAAGAAUCGAGGACCGGUACGGCCGCCACUCGUCCUCAACAUGAGGAUCACCCAUGUAAUAA”, the “apparent Kd” value under setting [1] was 18.9 nM and the “apparent Kd” value under setting [2] stood at 34.8 nM.
For “GAGGAAACUCACAUGAGGAUCACCCAUGUACGAGGACCGGUACGGCCGCCACUCGAAACCAUGGGCGGUAGUACAUGGAAACAUG”, the “apparent Kd” value was found to be 72.3 nM under setting [1] and 263 nM under setting [2].
The like results for “ACAUGAGGAUCACCCAUGUGAAGCAGGGUACGAGGACCGGUACGGCCGCCACUCGAACAUUAUAACGAGUGAAUGGCAACGAUGU” were, in that order, 11.9 nM and 14.2 nM.
Regarding “GGAAACCCGACGGCCGCCACUAACGGUCUCAAAAGAGGUUGAACACAUGAGGAUCACCCAUGUAAUAGGACCGGGUCGUGUGAAA”, the “apparent Kd” value runs as follows: under setting [3], 20.3 nM; under setting [4], 18.5 nM.
Turning to “UGUCAGCGAAAGUUGACAUGUCUUGCUGGUCGAGGACCGGUACGGCCGCCACUCGAUCUCUCGCACAUGAGGAUCACCCAUGUUG”, the “apparent Kd” value under setting [3] worked out at 12.6 nM and the “apparent Kd” value under setting [4] stood at 13.4 nM.
For “UUCGUAUUGUCGGCCGCCACUGCAACAUGAGGAUCACCCAUGUAAAUUUGGGAGUAGUUAUAUUACAGGACCGGGACAAUAGUAA”, the “apparent Kd” value under setting [1] is 102 nM and the “apparent Kd” value under setting [2] came to 139 nM.
Turning to “UAUUAUCAGUCGGCCGCCACUGUCACAUGAGGAUCACCCAUGUAACUUGGGUUAUAUUUAAUAUACAGGACCGGGACAAAGGCUA”, the “apparent Kd” value under setting [1] turned out to be 58.6 nM and the “apparent Kd” value under setting [2] amounted to 115 nM.
For the sequence “GAGUCCGCGGCGGCCGCCACUCGCGAUAUAACAUGAUAUCAGGACAUGAGGAUCACCCAUGUCACGAGGACCGGGCCGAUCCUCA”, the “apparent Kd” value reads like this: under setting [3], 28 nM; under setting [4], 17.6 nM.
In the case of “UGUCAGCGAAAGUUGACAUGUCUUACCGGUCGAGGACCGGUACGGCCGCCACUCGAUCACUCGCACAUGAGGAUCACCCAUGUUG”, the “apparent Kd” value came out at 18.9 nM under setting [3] and 14.3 nM under setting [4].
As to “CUCAUCCACGCGGCCGCCACUAUAUUGUGGUGUGAGUGUGACGUAUUACAUGAGGAUCACCCAUGUAGGACCGGGCGUGGAUGAG”, the “apparent Kd” value under setting [1] amounted to 34.6 nM and the “apparent Kd” value under setting [2] is 308 nM.
As for “UGUCAUGGAAACAUGACAGGUCUUACCGGUCGAGGACCGGUACGGCCGCCACUCGAUUGGUGGCACAUGAGGAUCACCCAUGUUA”, the “apparent Kd” value reads like this: under setting [3], 29 nM; under setting [4], 26.7 nM.
On to “UUCAGCUAGUCGGCCGCCACUACAUGAGGAUCACCCAUGUCGGUCCUCACUGCUUCGGCAGUGUGUAGGACCGGGACUAGCUGAG”, for which the “apparent Kd” value reads like this: under setting [1], 72.3 nM; under setting [2], 720 nM.
As to “AACAUGAGGAUCACCCAUGUGUCCUCGAAACGAGGACCGGUACGGCCGCCACUCGAAUAAGGUGUUGACGAAAAGUCAGCACCAA”, the “apparent Kd” value came to 274 nM under setting [1] and 501 nM under setting [2].
Take “AGCCACUCGAGUGAUCCUCACGAGUGGCUACGAGGACCGGUACGGCCGCCACUCGAAUUAACAUGAGGAUCACCCAUGUAAUCAU”: the “apparent Kd” value worked out at 31.5 nM under setting [3] and 111 nM under setting [4].
“UCGGAUGCGGCGGCCGCCACUCGCGGAUAACGAUAGCUUAACAUGAGGAUCACCCAUGUGUCAUGGAGGACCGGGCCCAUACCGU”: the “apparent Kd” value amounted to 23.4 nM under setting [3] and 20.7 nM under setting [4].
For “UGUAUUACGAAAGUAGUACAUCGUGUUCGACGAGGACCGGUACGGCCGCCACUCGGACAUGAGGAUCACCCAUGUAGCGAAAGCU” the same measures were 158 nM and 256 nM.
With “CCUAUGCAGUCGGCCGCCACUGAUAACGUUAUCGUUACCUCAGAAACAUGAGGAUCACCCAUGUACAGGACCGGGACUGUAUAGG”, the “apparent Kd” value was 12.8 nM under setting [1] and 15.3 nM under setting [2].
The like results for “GAACAGUCGGACAUGAGGAUCACCCAUGUGCGAGGACCGGUACGGCCGCCACUCGACAAGGGCGGUCCCGAAGCGAACAUACGCG” were, in that order, 23.8 nM and 14.7 nM.
Regarding “AUAUAUACAUGAGGAUCACCCAUGUUAUUUCGAGGACCGGUACGGCCGCCACUCGAUAGAGUGGAAGUAACAUUUGUUAGAUGAU”, the “apparent Kd” value runs as follows: under setting [3], 15.7 nM; under setting [4], 15.4 nM.
